The test system of experiment [1] is Mycolicibacterium smegmatis. Put plainly: Antimycobacterial activity against Mycobacterium smegmatis atR2 assessed as decrease in drug resistance development at 2 ug/disc after 2 to 3 days by paper disc method. It is filed as functional, organism-based. The gist of the method: (§1)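 Mutant M. smegmatis strains were grown in Middlebrook 7H9/OADC/Tween/glycerol to OD600 1.2. Cultures were diluted 1:9:10 (culture:water:M290) and overlaid on M290 agar. Commercial or impregnated paper discs were applied and plates incubated 2–3 days at 37 °C. Inhibition halos were measured to 1 mm, run in triplicate, mean ± SD.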

Experiment [2] relates to Mycolicibacterium smegmatis. Description: Antimycobacterial activity against Mycobacterium smegmatis atR40 assessed as decrease in drug resistance development at 2 ug/disc after 2 to 3 days by paper disc method. The experiment is classed as functional, organism-based. The gist of the method: (§2)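 Drug-resistant M. smegmatis mc2 155 mutants, isolated on M290 agar with 3.5-4× MIC of compound and resistance re-confirmed, grown in Middlebrook 7H9 (OADC, 0.1% Tween-80, 0.4% glycerol) to OD600 1.2. Diluted 1:9:10 culture:water:M290 and poured as top layer on M290 agar. Impregnated paper discs applied; 37 °C for 2–3 days. Halos measured to nearest 1 mm; triplicates, mean ± SD versus control strain.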

Experiment [3] relates to Mycolicibacterium smegmatis. Description: Antimycobacterial activity against Mycobacterium smegmatis atR19 assessed as decrease in drug resistance development at 2 ug/disc after 2 to 3 days by paper disc method. The experiment is classed as functional, organism-based. The gist of the method: as §1
In experiment [4] the test system is Mycolicibacterium smegmatis. Put plainly: Antimycobacterial activity against Mycobacterium smegmatis atR40 assessed as decrease in drug resistance development at 40 nmol/disc after 2 to 3 days by paper disc method. The experiment is classed as functional, organism-based. The gist of the method: as §2
Experiment [5] has as its system Mycolicibacterium smegmatis. Put plainly: Antimycobacterial activity against Mycobacterium smegmatis atR37 assessed as decrease in drug resistance development at 40 nmol/disc after 2 to 3 days by paper disc method. It is filed as functional, organism-based. An outline of the steps: as §2
For experiment [6], the system named is Mycolicibacterium smegmatis. Put plainly: Antimycobacterial activity against Mycobacterium smegmatis atR14 assessed as decrease in drug resistance development at 40 nmol/disc after 2 to 3 days by paper disc method. The experiment is classed as functional, organism-based. The gist of the method: as §1
Experiment [7] concerns Mycobacterium tuberculosis. Put plainly: Antimycobacterial activity against Mycobacterium tuberculosis H37Rv in liquid medium. It is filed as functional. An outline of the steps:
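M. tuberculosis H37Rv; MIC determined in liquid medium on the automated Bactec MGIT 960 system.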

The test system of experiment [8] is Mycolicibacterium smegmatis. Put plainly: Antimycobacterial activity against Mycobacterium smegmatis atR10 in liquid medium after 48 hrs by two-fold serial dilution method. It is filed as functional. The conditions noted are these: atR10, 48 h. An outline of the steps: (§3)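 M. smegmatis resistant mutants were isolated on M290 agar containing 3.5-4× MIC of the test compound at 30°C and resistance was reconfirmed. MIC was then run in Lemco-Tw broth (Tween-80 0.05%). An overnight culture was diluted 1:200, and two-fold serial dilutions in DMSO were added. Plates were incubated at 37°C and 250 rpm for 48 h. MIC was read as the lowest concentration with no visible growth.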

Experiment [9] has as its system Mycolicibacterium smegmatis. Description: Antimycobacterial activity against Mycobacterium smegmatis atR11 in liquid medium after 48 hrs by two-fold serial dilution method. It is filed as functional. The note with it: atR11, 48 h. An outline of the steps:
as §3

Experiment [10] deals with Mycolicibacterium smegmatis. Put plainly: Antimycobacterial activity against Mycobacterium smegmatis atR9 in liquid medium after 48 hrs by two-fold serial dilution method. It is filed as functional. The conditions noted are these: atR9, 48 h. The gist of the method:
as §3

Experiment [11] deals with Mycolicibacterium smegmatis. Description: Antimycobacterial activity against Mycobacterium smegmatis atR17 assessed as decrease in drug resistance development at 40 nmol/disc after 2 to 3 days by paper disc method. The experiment is classed as functional, organism-based. An outline of the steps:
as §1

In experiment [12] the test system is Mycolicibacterium smegmatis. Put plainly: Antimycobacterial activity against Mycobacterium smegmatis atR10 assessed as decrease in drug resistance development at 40 nmol/disc after 2 to 3 days by paper disc method. It is filed as functional, organism-based. The gist of the method:
as §1

Experiment [13] deals with Mycolicibacterium smegmatis. Put plainly: Antimycobacterial activity against Mycobacterium smegmatis atR14 in liquid medium after 48 hrs by two-fold serial dilution method. The note with it: atR14, 48 h. It is filed as functional. The gist of the method:
as §3

Experiment [14] has as its system Mycolicibacterium smegmatis. Description: Antimycobacterial activity against Mycobacterium smegmatis atR33 in liquid medium after 48 hrs by two-fold serial dilution method. It is filed as functional. The conditions noted are these: atR33, 48 h. The gist of the method:
as §3

The test system of experiment [15] is Mycolicibacterium smegmatis. Put plainly: Antimycobacterial activity against Mycobacterium smegmatis atR37 in liquid medium after 48 hrs by two-fold serial dilution method. The conditions noted are these: atR37, 48 h. The experiment is classed as functional. An outline of the steps:
as §3

The subject of experiment [16] is Mycolicibacterium smegmatis. Description: Antimycobacterial activity against Mycobacterium smegmatis atR8 assessed as decrease in drug resistance development at 40 nmol/disc after 2 to 3 days by paper disc method. The experiment is classed as functional, organism-based. The gist of the method:
as §2

Experiment [17] has as its system Mycolicibacterium smegmatis. Put plainly: Antimycobacterial activity against Mycobacterium smegmatis atR1 in liquid medium after 48 hrs by two-fold serial dilution method. It is filed as functional. The conditions noted are these: atR1, 48 h. The gist of the method:
as §3

Experiment [18] deals with Mycolicibacterium smegmatis. Description: Antimycobacterial activity against Mycobacterium smegmatis atR33 assessed as decrease in drug resistance development at 40 nmol/disc after 2 to 3 days by paper disc method. It is filed as functional, organism-based. The gist of the method: as §1
The subject of experiment [19] is Mycolicibacterium smegmatis. Description: Antimycobacterial activity against Mycobacterium smegmatis atR19 in liquid medium after 48 hrs by two-fold serial dilution method. It is filed as functional. The conditions noted are these: atR19, 48 h. An outline of the steps: as §3
Experiment [20] has as its system Mycolicibacterium smegmatis. Put plainly: Antimycobacterial activity against Mycobacterium smegmatis atR17 in liquid medium after 48 hrs by two-fold serial dilution method. The experiment is classed as functional. The note with it: atR17, 48 h. An outline of the steps:
as §3

The subject of experiment [21] is Mycolicibacterium smegmatis. Put plainly: Antimycobacterial activity against Mycobacterium smegmatis atR1 assessed as decrease in drug resistance development at 40 nmol/disc after 2 to 3 days by paper disc method. It is filed as functional, organism-based. The gist of the method:
as §1

The subject of experiment [22] is Mycolicibacterium smegmatis. Description: Antimycobacterial activity against Mycobacterium smegmatis atR2 in liquid medium after 48 hrs by two-fold serial dilution method. The experiment is classed as functional. The note with it: atR2, 48 h. An outline of the steps:
as §3

Experiment [23] relates to Mycolicibacterium smegmatis. Description: Antimycobacterial activity against Mycobacterium smegmatis MC2 155 in solid medium by two-fold serial dilution method. The experiment is classed as functional. The gist of the method: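 M290 soybean-casein agar plates carried two-fold compound dilutions, 8–64 or 8–128 µg/ml, some with extra 20 or 25 µg/ml plates.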
In experiment [24] the test system is Mycolicibacterium smegmatis. Put plainly: Antimycobacterial activity against Mycobacterium smegmatis atR11 assessed as decrease in drug resistance development at 40 nmol/disc after 2 to 3 days by paper disc method. The experiment is classed as functional, organism-based. An outline of the steps: as §1
Experiment [25] relates to Mycolicibacterium smegmatis MC2 155. Put plainly: Inhibition of STPK in Mycobacterium smegmatis MC2 155 expressing aminoglycoside phophotransferase-8 assessed as growth inhibition at 5 nmol/disk after 18 hrs in presence of kanamycin by paper disk method.
The subject of experiment [26] is Mycolicibacterium smegmatis. Put plainly: Antimycobacterial activity against Mycobacterium smegmatis MC2 155 in liquid medium after 48 hrs by two-fold serial dilution method. The conditions noted are these: MC2 155, 48 h. The experiment is classed as functional. The gist of the method: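 M. smegmatis mc2 155 grown overnight in Lemco-Tw broth, diluted 1:200 in fresh broth. […] Top wells could carry 4% DMSO. Incubated 48 h at 37 °C with shaking at 250 rpm. MIC is the lowest concentration with no visible growth.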

Experiment [27] deals with Mycolicibacterium smegmatis. Description: Antimycobacterial activity against Mycobacterium smegmatis atR40 in liquid medium after 48 hrs by two-fold serial dilution method. The experiment is classed as functional. The conditions noted are these: atR40, 48 h. An outline of the steps:
as §3

Experiment [28] concerns Mycolicibacterium smegmatis. Put plainly: Antimycobacterial activity against Mycobacterium smegmatis atR8 in liquid medium after 48 hrs by two-fold serial dilution method. The experiment is classed as functional. The conditions noted are these: atR8, 48 h. An outline of the steps:
as §3

The subject of experiment [29] is Mycolicibacterium smegmatis. Description: Antimycobacterial activity against Mycobacterium smegmatis atR19 assessed as decrease in drug resistance development at 40 nmol/disc after 2 to 3 days by paper disc method. The experiment is classed as functional, organism-based. An outline of the steps: as §1
Experiment [30] concerns Mycolicibacterium smegmatis. Description: Antimycobacterial activity against Mycobacterium smegmatis atR2 assessed as decrease in drug resistance development at 40 nmol/disc after 2 to 3 days by paper disc method. It is filed as functional, organism-based. The gist of the method: as §1
The test system of experiment [31] is Mycolicibacterium smegmatis. Put plainly: Antimycobacterial activity against Mycobacterium smegmatis atR10 assessed as decrease in drug resistance development at 10 ug/disc after 2 to 3 days by paper disc method. It is filed as functional, organism-based. An outline of the steps: as §1
Experiment [32] deals with Mycolicibacterium smegmatis. Put plainly: Antimycobacterial activity against Mycobacterium smegmatis atR33 assessed as decrease in drug resistance development at 10 ug/disc after 2 to 3 days by paper disc method. It is filed as functional, organism-based. An outline of the steps: as §1
Experiment [33] concerns Mycolicibacterium smegmatis. Put plainly: Antimycobacterial activity against Mycobacterium smegmatis atR9 assessed as decrease in drug resistance development at 10 ug/disc after 2 to 3 days by paper disc method. The experiment is classed as functional, organism-based. An outline of the steps:
as §2

In experiment [34] the test system is Mycolicibacterium smegmatis. Put plainly: Antimycobacterial activity against Mycobacterium smegmatis atR37 assessed as decrease in drug resistance development at 10 ug/disc after 2 to 3 days by paper disc method. The experiment is classed as functional, organism-based. An outline of the steps:
as §2

≈ marks a conversion by molar mass, not a printed value. Calls of active or inactive are those of the source. The calls are words filed in the database; no cut-off is given here.

From ChEMBL document CHEMBL4359813, “Synthesis and antimycobacterial activity of imidazo[1,2-b][1,2,4,5]tetrazines” (2019) come the findings set out here.

With `CC1COc2c(N3CCN(C)CC3)c(F)cc3c(=O)c(C(=O)O)cn1c23` (centres undefined), the result in [1], in experiment [2] and in experiment [3] was inactive.

With `Cc1cc(C)n(-c2nnc3ncc(Sc4ccccc4)n3n2)n1`, the outcome in experiment [4], in [5], in [6], in [11], in [12] and in [16] was inactive. Further, the result in experiment [18], in experiment [21], in experiment [24], in [29] and in experiment [30] was inactive. The MIC (in general, the least concentration at which growth counts as inhibited) in experiment [7] is 3.1 µM (≈ 1 µg/mL); in [8] it was above 64 µg/mL; in experiment [9], above 64 µg/mL; in experiment [10], above 64 µg/mL; in experiment [13], above 64 µg/mL; in [14], above 64 µg/mL. For the same compound, the MIC was above 64 µg/mL in experiment [15]; above 64 µg/mL in experiment [17]; above 64 µg/mL in experiment [19]; above 64 µg/mL in experiment [20]; above 64 µg/mL in [22]; 61.8 µM (≈ 20 µg/mL) in experiment [23]. The MIC is 99 µM (≈ 32 µg/mL) in [26], above 64 µg/mL in [27] and above 64 µg/mL in experiment [28]. The inhibition zone (IZ) in experiment [25] amounted to 11.5 mm.

Consider `C[C@@H](O)[C@H]1C(=O)N2C(C(=O)O)=C(SCCNC=N)C[C@H]12`, for which the outcome in experiment [31], in experiment [32], in [33] and in experiment [34] was inactive.
